Data published in publication PMC9633546 (Angewandte Chemie (International Ed. in English), 2022).
Converted amounts (≈) assume the structure as drawn.

How the values were obtained:
M. abscessus ATCC 19977 = test: MIC assay in 96-well plate format, WT M. abscessus; assay type: cell-based, Mycobacterium abscessus subsp. abscessus; settings: Mycobacteroides abscessus, ATCC19977, read-out: WT Mab MIC
Δarr M. abscessus = test: MIC assay in 96-well plate format, arr-deleted strain; assay type: cell-based, Mycobacterium abscessus; settings: isogenic arr-deleted M. abscessus ATCC 19977; 90 % growth inhibition
in vitro = settings: plasma
[1] = Pharmacokinetics studies in CD-1 mice; assay type: in vivo, mouse
Arr Mab = test: LC-MS/HPLC in vitro validation of ADP-ribosylation; assay type: biochemical, M. abscessus; settings: 40 minute incubation, 5 µM enzyme
Summary of the method: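 The enzyme was recombinant M. abscessus Arr, cloned, expressed and purified in-house. Enzymatic reactions were analysed by LC-MS, quantifying the remaining rifamycin and its ADP-ribosylated adducts.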

Row | SMILES | MIC (M. abscessus ATCC 19977) [µM] | Δarr Mab MIC (Δarr M. abscessus) [µM] | fraction unbound (in vitro) | V d ([1]; CD-1 mice, single dose 10 mg/kg) [L/kg] | fAUC/MIC ([1]; based on p.o. doses of 10 mg kg^−1) | half-life ([1]; female, CD-1, mouse, plasma, 10 mg/kg) [h] | ADP-ribosylation upon incubation with Arr Mab and NAD+ (Arr Mab) | ADP-ribosylation upon incubation with Arr Mab and NAD+ (Arr Mab; listed as Rifabutin)
1 | CC[C@H]1OC(=O)[C@H](C)[C@@H](O[C@H]2C[C@@](C)(OC)[C@@H](O)[C@H](C)O2)[C@H](C)[C@@H](O[C@@H]2O[C@H](C)C[C@H](N(C)C)[C@H]2O)[C@](C)(OC)C[C@@H](C)C(=O)[C@H](C)[C@@H](O)[C@]1(C)O [clarithromycin] | 1.45 (≈ 1.08 µg/mL) | 1.8 | – | – | – | – | – | –
2 | CO[C@H]1/C=C/O[C@@]2(C)Oc3c(C)c(O)c4c(c3C2=O)C2=NC3(CCN(CC(C)C)CC3)NC2=C(NC(=O)/C(C)=C\C=C\[C@H](C)[C@H](O)[C@@H](C)[C@@H](O)[C@@H](C)[C@H](OC(C)=O)[C@@H]1C)C4=O [rifabutin] | 1.15 (≈ 0.974 µg/mL) | 0.031 | 0.0376 | 3.51 | 0.22 | 4 | completely converted | fully converted
3 | CO[C@H]1/C=C/O[C@@]2(C)Oc3c(C)c(O)c4c(O)c(c(/C=N/N5CCN(C)CC5)c(O)c4c3C2=O)NC(=O)/C(C)=C\C=C\[C@H](C)[C@H](O)[C@@H](C)[C@@H](O)[C@@H](C)[C@H](OC(C)=O)[C@@H]1C [rifampicin] | 5.3 (≈ 4.36 µg/mL) | 0.26 | – | – | – | – | completely converted | –
